ChEMBL document CHEMBL2384914, “Synthetic tactics of new class of 4-aminothieno[2,3-d]pyrimidine-6-carbonitrile derivatives acting as antimicrobial agents” (2013)

Columns and labels:
[1] = tested on: Staphylococcus aureus; assay: Antibacterial activity against Staphylococcus aureus MTCC 96 assessed as growth inhibition by broth microdilution method; format: functional
[2] = tested on: Escherichia coli; assay: Antibacterial activity against Escherichia coli MTCC 443 assessed as growth inhibition by broth microdilution method; format: functional
[3] = tested on: Streptococcus pyogenes; assay: Antibacterial activity against Streptococcus pyogenes MTCC 442 assessed as growth inhibition by broth microdilution method; format: functional
[4] = tested on: Aspergillus clavatus; assay: Antifungal activity against Aspergillus clavatus MTCC 1323 assessed as growth inhibition by broth microdilution method; format: functional
[5] = tested on: Pseudomonas aeruginosa; assay: Antibacterial activity against Pseudomonas aeruginosa MTCC 441 assessed as growth inhibition by broth microdilution method; format: functional
[6] = tested on: Candida albicans; assay: Antifungal activity against Candida albicans MTCC 227 assessed as growth inhibition by broth microdilution method; format: functional
Summary of the method: (§1)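 Fungal MTCC cultures were tested by broth microdilution with DMSO-diluted drug in serial dilutions, as a primary screen followed by a second dilution set for actives. MIC was the lowest concentration inhibiting growth. Each experiment was run three times and the MICs averaged.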

[7] = tested on: Aspergillus niger; assay: Antifungal activity against Aspergillus niger MTCC 282 assessed as growth inhibition by broth microdilution method; format: functional; summary of the method: as §1
[8] = tested on: Aspergillus clavatus; conditions: MTCC 1323

| Molecule | MIC [1] | MIC [2] | MIC [3] | MIC [4] | MIC [5] | MIC [6] | MIC [7] | MIC [8] |
| --- | --- | --- | --- | --- | --- | --- | --- | --- |
| N#Cc1sc2ncnc(NCc3ccccc3)c2c1-c1ccc(Cl)cc1 | 100 µg/mL | 250 µg/mL | 125 µg/mL | 1000 µg/mL | 250 µg/mL | 1000 µg/mL | 1000 µg/mL |  |
| N#Cc1sc2ncnc(N3CCN(c4cccc(Cl)c4Cl)CC3)c2c1-c1ccc(Cl)cc1 | 250 µg/mL | 200 µg/mL | 250 µg/mL | 1000 µg/mL | 100 µg/mL | 1000 µg/mL | 500 µg/mL |  |
| N#Cc1sc2ncnc(Cl)c2c1-c1ccc(Cl)cc1 | 100 µg/mL | 200 µg/mL | 250 µg/mL | 1000 µg/mL | 250 µg/mL | 1000 µg/mL | 1000 µg/mL |  |
| N#Cc1sc2ncnc(Nc3ccccc3Cl)c2c1-c1ccc(Cl)cc1 | 200 µg/mL | 125 µg/mL | 100 µg/mL | > 1000 µg/mL | 62.5 µg/mL | 500 µg/mL | > 1000 µg/mL |  |
| O=C(O)c1cn(C2CC2)c2cc(N3CCNCC3)c(F)cc2c1=O [CIPROFLOXACIN] | 50 µg/mL | 25 µg/mL | 50 µg/mL |  |  |  |  |  |
| NC(=O)c1sc(N)c(C(N)=O)c1-c1ccc(Cl)cc1 | 250 µg/mL | 200 µg/mL | 200 µg/mL | > 1000 µg/mL | 250 µg/mL | 500 µg/mL | > 1000 µg/mL |  |
| O=C(N[C@H](CO)[C@H](O)c1ccc([N+](=O)[O-])cc1)C(Cl)Cl [CHLORAMPHENICOL] | 50 µg/mL | 50 µg/mL | 50 µg/mL |  | 50 µg/mL |  |  |  |
| N#Cc1sc2nc[nH]c(=O)c2c1-c1ccc(Cl)cc1 | 200 µg/mL | 100 µg/mL | 250 µg/mL | > 1000 µg/mL | 62.5 µg/mL | 500 µg/mL | > 1000 µg/mL |  |
| CCn1cc(C(=O)O)c(=O)c2cc(F)c(N3CCNCC3)cc21 [NORFLOXACIN] | 10 µg/mL | 10 µg/mL | 10 µg/mL |  | 10 µg/mL |  |  |  |
| N#Cc1sc2ncnc(N3CCNCC3)c2c1-c1ccc(Cl)cc1 | 62.5 µg/mL | 125 µg/mL | 100 µg/mL | > 1000 µg/mL | 250 µg/mL | 1000 µg/mL | 1000 µg/mL |  |
| Cc1cccc(Nc2ncnc3sc(C#N)c(-c4ccc(Cl)cc4)c23)c1 | 250 µg/mL | 250 µg/mL | 250 µg/mL | > 1000 µg/mL | 200 µg/mL | > 1000 µg/mL | > 1000 µg/mL |  |
| N#Cc1sc2ncnc(N3CCOCC3)c2c1-c1ccc(Cl)cc1 | 250 µg/mL | 125 µg/mL | 250 µg/mL | > 1000 µg/mL | 200 µg/mL | 1000 µg/mL | > 1000 µg/mL |  |
| CCOC(=O)N1CCN(c2ncnc3sc(C#N)c(-c4ccc(Cl)cc4)c23)CC1 | 250 µg/mL | 62.5 µg/mL | 250 µg/mL | 1000 µg/mL | 100 µg/mL | > 1000 µg/mL | 1000 µg/mL |  |
| NC(=O)c1sc2nc[nH]c(=O)c2c1-c1ccc(Cl)cc1 | 200 µg/mL | 125 µg/mL | 200 µg/mL | 500 µg/mL | 200 µg/mL | > 1000 µg/mL | 250 µg/mL |  |
| N#Cc1sc2ncnc(Nc3cccc(Cl)c3)c2c1-c1ccc(Cl)cc1 | 200 µg/mL | 100 µg/mL | 250 µg/mL | 500 µg/mL | 100 µg/mL | > 1000 µg/mL | 500 µg/mL |  |
| CCN(CC)c1ncnc2sc(C#N)c(-c3ccc(Cl)cc3)c12 | 200 µg/mL | 200 µg/mL | 200 µg/mL | > 1000 µg/mL | 250 µg/mL | 1000 µg/mL | > 1000 µg/mL |  |
| N#Cc1sc2ncnc(N3CCN(C(=O)C4COc5ccccc5O4)CC3)c2c1-c1ccc(Cl)cc1 (stereo not drawn) | 100 µg/mL | 100 µg/mL | 125 µg/mL | 1000 µg/mL | 250 µg/mL | 250 µg/mL | 1000 µg/mL |  |
| Cc1ccccc1Nc1ncnc2sc(C#N)c(-c3ccc(Cl)cc3)c12 | 250 µg/mL | 200 µg/mL | 125 µg/mL | > 1000 µg/mL | 200 µg/mL | > 1000 µg/mL | > 1000 µg/mL |  |
| COC1=CC(=O)C[C@@H](C)[C@]12Oc1c(Cl)c(OC)cc(OC)c1C2=O [GRISEOFULVIN] |  |  |  | 100 µg/mL |  | 500 µg/mL | 100 µg/mL |  |
| N#Cc1sc2ncnc(N3CCN(c4nsc5ccccc45)CC3)c2c1-c1ccc(Cl)cc1 | 200 µg/mL | 100 µg/mL | 200 µg/mL | > 1000 µg/mL | 250 µg/mL | 500 µg/mL | > 1000 µg/mL |  |
| GENTAMICIN | 0.25 µg/mL | 0.05 µg/mL | 0.5 µg/mL |  | 1 µg/mL |  |  |  |
| N#Cc1sc2ncnc(N3CCCCC3)c2c1-c1ccc(Cl)cc1 | 125 µg/mL | 250 µg/mL | 200 µg/mL | > 1000 µg/mL | 250 µg/mL | 250 µg/mL | > 1000 µg/mL |  |
| NYSTATIN |  |  |  |  |  | 100 µg/mL | 100 µg/mL | 100 µg/mL |
| CC1(C)S[C@@H]2[C@H](NC(=O)[C@H](N)c3ccccc3)C(=O)N2[C@H]1C(=O)O [AMPICILLIN] | 250 µg/mL | 100 µg/mL | 100 µg/mL |  |  |  |  |  |
